NR1D1 modulator – modulates human Rev-erb alpha binding to DNA; activity, % at 10 µM; Rev-erbα–FITC-DNA binding, fluorescence polarization, 90 min; hit rate 0.79% among 370,000; P20393;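 active = activity above about 14%, limit read from the data; passing the limit was not always enough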;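 note: 0% = DMSO wells with 35 nM protein and 100% = DMSO wells with 750 nM protein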
MC4R barr agon – activates human MC4R beta-arrestin recruitment; hit rate 0.98% among 360,000; activation, % at 8.9 µM; P32245; U2OS MC4R beta-arrestin complementation, luminescence; percent of melanotan II response, DMSO zero;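 active = activation above a per-plate cutoff, the mean activation of sample wells on that plate plus 3 SD, cut at about 8% in these data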
PG9 Ab binder – PG9 antibody binding by small molecule. TR-FRET gp120-PG9 antibody binding. inhibition, % at 6.7 µM. hit rate 0.43% among 360,000. AID 624416; in the data active = inhibition above about 8.5%
MC4R antag cAMP – blocks human MC4R cAMP signaling. MC4R-expressing cells, MTII-stimulated cAMP, LANCE TR-FRET. inhibition, % at 6.5 µM. hit rate 0.48% among 360,000;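 active = inhibition above its plate's cutoff, the mean of tested wells on that plate plus 3 SD, cut at about 29% in these data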;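 note: 0% = Melanotan II alone and 100% = Melanotan II plus saturating MCL0020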
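System – human MC4R-expressing U2OS cells · Also added – Melanotan II · Dosing – one concentration, 6.5 µM nominal · Timing – 30-min compound, 1-h challenge, 1-h detection, room temperature · Measured by – Eu-cAMP/anti-cAMP TR-FRET, emission 671 nm · Replicates – singlicate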
NTR1 ag – activates human neurotensin receptor 1 | hit rate 0.17% among 330,000 | activation, % at 20 µM | NTR1-U2OS beta-arrestin-GFP spot imaging, agonist mode | AID 493036 | P30989;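 active = activation at or above 40% of the spot to cytoplasm intensity ratio, with at least 20 cells analyzed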;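 note: 0% = DMSO without peptide and 100% = 100 nM NTR1 peptide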
Target sequence (P30989 whole entry, looked up): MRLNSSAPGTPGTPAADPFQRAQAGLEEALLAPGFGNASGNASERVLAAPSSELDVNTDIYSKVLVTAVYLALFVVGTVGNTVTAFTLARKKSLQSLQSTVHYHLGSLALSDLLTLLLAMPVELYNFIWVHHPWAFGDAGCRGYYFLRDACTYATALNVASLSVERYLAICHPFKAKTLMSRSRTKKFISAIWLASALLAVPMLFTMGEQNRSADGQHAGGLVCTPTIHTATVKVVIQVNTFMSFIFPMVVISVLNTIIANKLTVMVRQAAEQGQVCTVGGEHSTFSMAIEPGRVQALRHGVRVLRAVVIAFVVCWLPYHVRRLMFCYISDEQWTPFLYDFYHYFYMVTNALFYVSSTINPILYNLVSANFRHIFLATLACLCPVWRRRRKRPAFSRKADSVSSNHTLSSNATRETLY
PG9 bind confirm – PG9 antibody binding, confirmed; shares compounds with PG9 Ab binder; TR-FRET PG9 antibody binding, biochemical; inhibition, % at 6.7 µM; hit rate 90% among 1,500; in the data active = inhibition above about 9%
PGV04 counter – PGV04 control antibody binding, counter-screen | shares compounds with PG9 Ab binder | TR-FRET PGV04 antibody-gp120 binding, biochemical | inhibition, % at 6.7 µM | hit rate 95% among 1,500; in the data active = inhibition above about 9.5%
PG9 binder DR – small molecules binding HIV-1 gp120 antibody PG9 | shares compounds with PG9 Ab binder | TR-FRET PG9 antibody-gp120 binding inhibition | IC50, µM | 95 tested, under 10 active; in the data active = IC50 below about 10 µM
PGV04 DR counter – PGV04 binding, dose response counter-screen | shares compounds with PG9 Ab binder | TR-FRET binding to control antibody PGV04 | IC50, µM | hit rate 20% among 95
PG126 binding DR – counter-screen for PG9 binders: binding to control antibody PG126. shares compounds with PG9 Ab binder. TR-FRET binding to antibody PG126, counterscreen. IC50, µM. hit rate 20% among 95
Rev-erbA confirm – confirmation of modulators of human Rev-erb alpha DNA binding; shares compounds with NR1D1 modulator; Rev-erb alpha FITC-DNA binding, fluorescence polarization, 90 min; activation, % at 25 µM; hit rate 61% among 3,000;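 active = activation at or above a set limit, or at least 3 SD above the negative control mean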;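 note: 0% = 35 nM protein with DMSO and 100% = 750 nM protein high control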
RORg counter – counter-screen for Rev-erb alpha modulators: RORgamma DNA binding. shares compounds with NR1D1 modulator. purified RORgamma protein-FITC-DNA binding, fluorescence polarization. IC50, µM. hit rate 8% among 910;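 active = Compounds whose fitted half-maximal concentration for disrupting protein-DNA binding is below 10 micromolar; the record names Rev-erb in its text, so the target is in doubt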
Numbers without * were called inactive; i = inactive; . = not tested or not shown. In the library only some 2.5% were active in any assay of this set; here they are far more common. Cut-off read from the data, not from the text of the source, unless noted: active = IC50 below about 9 µM; inactive = the rest.

SMILES	NR1D1 modulator	MC4R barr agon	PG9 Ab binder	MC4R antag cAMP	NTR1 ag	PG9 bind confirm	PGV04 counter	Rev-erbA confirm	RORg counter	others
C/C(N)=C(/C#N)C(=O)CSc1nc2ccccc2c(=O)n1-c1ccc(C)c(Cl)c1	78.0*	5.3	44.6*	5.5	4.5	39.1*	56.3*	31.2*	i
COc1ccc(Cl)cc1NC(=O)c1[nH]c(C)c(C(C)=O)c1C	30.6*	-1.4	27.0*	-3.5	-0.8	28.4*	31.4*	35.0*	>40
COC(CNC(=O)[C@H](Cc1ccccc1)NCC(=O)NC1CCCCC1)OC	-0.5	.	.	.	.	.	.	.	.
COC1=C[C@H](C(=O)NCc2ccc(Br)cc2)C(C)C(c2ccccc2)CC1=O (stereo partly drawn)	11.7	.	.	.	.	.	.	.	.
C[C@H](CO)N1C[C@H](C)[C@@H](CN(C)C(=O)Nc2ccc(C(F)(F)F)cc2)Oc2c(NC(=O)Nc3ccc4c(c3)OCO4)cccc2C1=O	-1.1	-0.6	-0.6	17.4	5.4	.	.	.	.
O=C(Nc1nc(=O)c2ccccc2s1)c1ccc(F)cc1	78.7*	4.7	41.5*	12.4	0.7	65.8*	78.0*	69.7*	>40
CC1Cc2ccccc2N1C(=O)COC(=O)c1cc(Br)ccc1O (stereo not drawn)	34.9*	-1.9	19.9*	3.9	3.7	6.3	8.4	24.8*	.
COc1cc(SC)ccc1C(=O)Nc1ccc(C)cc1	0.4	-3.5	-2.8	1.0	3.0	.	.	.	.
COc1cccc(CNC(=O)CCCn2c(=S)[nH]c3cc4c(cc3c2=O)OCO4)c1	86.0*	-3.3	27.6*	13.4	2.0	15.2*	22.8*	57.2*	>40
CCOC(=O)c1sc(N(Cc2ccccc2)C(=O)COC(=O)c2ccccc2O)nc1C	6.9	-1.1	0.8	-3.6	-0.2	.	.	.	.
O=C(CCn1nnc2ccccc21)Nc1nnc(-c2ccccc2F)s1	28.2*	-0.8	13.4*	-2.1	0.0	22.6*	38.4*	16.8	.
Cc1cc(C)c(NC(=O)CSc2nc3ncc(Br)cc3[nH]2)c(Cl)c1	46.7*	0.5	35.0*	-5.6	0.2	39.1*	62.9*	64.5*	i
Cc1ccc(NC(=O)CSc2nc3ncc(Br)cc3[nH]2)cc1C	194.7*	5.8	45.3*	-3.2	2.9	65.9*	79.4*	185.5*	>40
CCC(C)(C)C(=O)N1CCC(C(=O)NC2CCCc3ccccc32)CC1 (stereo not drawn)	-0.3	.	.	.	.	.	.	.	.
Cc1ccc(OCCn2c(NC(=O)c3ccco3)nc3ccccc32)cc1	29.8*	-0.2	19.3*	-3.8	-0.1	16.6*	25.2*	12.7	.
O=C(Nc1nc(=O)c2ccccc2s1)c1ccc(Cl)cc1	78.3*	4.1	25.0*	3.6	1.2	49.8*	68.2*	107.2*	>40
Cc1ccc(-n2c(SCC(=O)NN=Cc3c[nH]c4ccccc34)nnc2-c2ccccc2)cc1	0.6	.	.	.	.	.	.	.	.
O=C(c1ccc(S(=O)(=O)N2CCCCCC2)cc1)N(c1ccccn1)C1CCCCC1	1.5	-1.8	-2.3	15.2	4.0	.	.	.	.
COc1ccc2cc(C#N)c(SCC(=O)Nc3nonc3C)nc2c1	66.6*	3.1	24.7*	11.0	1.2	33.5*	62.0*	27.1*	.
c1nc(NCC2CCOC2)c2cc(-c3ccc4c(c3)OCO4)ccc2n1 (stereo not drawn)	0.5	.	.	.	.	.	.	.	.
O=c1c2ccccc2[nH]c(=S)n1Cc1ccc2c(c1)OCO2	37.7*	6.3	8.6*	12.4	8.8	12.2*	21.8*	47.5*	>40
C[C@H]1[C@@H](OC(=O)NCc2ccc(Cl)c(Cl)c2)CC[C@@]23CCCN2C(=O)CCC[C@@H]13	2.1	.	.	.	.	.	.	.	.
COC(=O)[C@]12C[C@H](CC(=O)N3CCCCC3)C(=O)N(Cc3ccccc3)C1=C[C@H](C(C)(C)C)O[C@@H]2C	-9.3	.	-0.5	.	.	.	.	.	.
COc1ccc(C(=O)Nc2ccc(NC(=O)c3cc(OC)c(OC)c(OC)c3)cn2)cc1	19.6*	-1.6	20.2*	6.9	-0.2	14.8*	20.3*	2.5	.
COc1ccc2c(C)cc(SCC(=O)Nc3ncc(Cl)cc3Cl)nc2c1	118.9*	-2.0	14.3*	-3.6	4.0	37.0*	53.5*	56.0*	>40
SMILES	NR1D1 modulator	MC4R barr agon	PG9 Ab binder	MC4R antag cAMP	NTR1 ag	PG9 bind confirm	PGV04 counter	Rev-erbA confirm	RORg counter	others
O=C(CCCn1c(=S)[nH]c2cc3c(cc2c1=O)OCO3)NCc1ccccc1Cl	49.5*	0.4	18.7*	-2.5	7.0	21.3*	20.8*	32.6*	>40	PG9 binder DR=>67.1;PGV04 DR counter=i;PG126 binding DR=i
NC(COCc1ccccc1)c1csc(Nc2ccc(C(F)(F)F)cn2)n1 (stereo not drawn)	4.7	6.5	-0.7	-6.3	.	.	.	.	.
Brc1ccc2ncc(Br)cc2c1	44.5*	-0.8	12.2*	5.4	0.0	16.1*	22.9*	32.9*	>40
COC(=O)CSc1nc2ccc(NC(=O)c3ccccc3C(=O)N3CCOCC3)cc2s1	-2.1	-2.6	1.0	14.3	7.1	.	.	.	.
CCOC(=O)CN1C(=O)[C@]2(OCCC=C[C@H]2C)c2ccccc21	-4.3	.	0.1	.	.	.	.	.	.
O=C(Cc1ccccc1)Nc1nc(=O)c2ccccc2s1	31.7*	0.9	67.6*	8.7	3.0	71.7*	77.9*	17.7*	.
CCOc1ncccc1C(=O)Nc1ccc(Cl)c(S(=O)(=O)N2CCCC2)c1	32.9*	3.0	11.4*	1.6	4.6	7.0	10.1*	18.6*	.
C[C@@H]1CCN(C2CC2)S(=O)(=O)c2c(cccc2N2CC[C@H](N(C)C)C2)O1	0.9	.	.	.	.	.	.	.	.
COc1ccccc1/C=C/C=N/n1c(-c2ccc(F)cc2)n[nH]c1=S	0.4	2.2	-1.3	6.3	8.4	.	.	.	.
COc1ccc2c(-c3ccccc3)cc(SCC(=O)NC(N)=O)nc2c1	39.6*	-1.4	17.1*	5.5	2.7	28.1*	64.9*	14.2	.
Cc1nonc1NC(=O)CSc1nc2c(C)cccc2cc1C#N	80.9*	8.2	9.8*	11.1	-3.4	42.4*	66.0*	72.6*	>40
Cc1nc(C(=O)Nc2ccccc2Cl)cc2c1[nH]c1ccccc12	21.2*	4.2	21.7*	5.8	0.6	11.6*	25.9*	8.0	.

Screening data from PubChem BioAssay.
